In ChEMBL document CHEMBL1146603, “Use of a pharmacophore model to discover a new class of influenza endonuclease inhibitors” (J Med Chem, 2003):

Experiments:
[1] = molecular target: Polymerase acidic protein (Influenza A virus (A/Puerto Rico/8/1934(H1N1)), UniProt P03433); assay: Inhibitory concentration against cap-dependent endonuclease activity of influenza A/PR/8/34 RNP; assay type: functional
Summary of the method: (§1)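 Cap-dependent transcription run on a filter plate. 10 nM RNP purified from A/PR/8/34 or B/Lee/40 virus was mixed with 0.01 mg/mL AMV RNA, 50 μM GTP, 50 μM CTP, 500 μM ATP and 5 μM [radiolabeled] UTP. Buffer was 50 mM Tris-HCl pH 8 with 100 mM KCl, 5 mM MgCl₂, 10% DMSO, 5 mM DTT and 0.2 mg/mL BSA. Incubation was 90 min at 31 °C. TCA-precipitated RNA was scintillation-counted. IC50 came from dose–response curves.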

[2] = system: unidentified influenza virus; assay: Effective concentration against influenza virus in MDCK cells; assay type: functional, organism-based
Summary of the method: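 Antiviral dose–response read as protection of MDCK cells from influenza virus-induced cell death.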

[3] = molecular target: Polymerase acidic protein (Influenza B virus (strain B/Lee/1940), UniProt Q9QLI9); assay: Inhibitory concentration against cap-dependent endonuclease activity of influenza B/Lee/40 RNP; assay type: functional; summary of the method: as §1
[4] = molecular target: Polymerase acidic protein (Influenza A virus (A/Puerto Rico/8/1934(H1N1)), UniProt P03433); assay: Inhibitory concentration against cap-dependent endonuclease activity of influenza virus RNP; assay type: functional, unidentified influenza virus
Summary of the method: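 Gel-based cap-dependent endonuclease assay. 1 nM influenza RNP was incubated with 0.1 nM cap-labeled 20-mer G20 RNA in 50 mM Tris-HCl pH 8 with 1 mM MgCl₂, 20 mM KCl, 1 U/μL RNase inhibitor and 0.3% Triton X-100, for 5 min at 31 °C. Cleavage products were resolved on polyacrylamide gels and quantified by phosphorimager. IC50 came from dose–response curves.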

[5] = molecular target: Polymerase acidic protein (Influenza A virus (A/Puerto Rico/8/1934(H1N1))) (UniProt P03433); assay: Percent inhibition of cap-dependent endonuclease activity of influenza virus RNP at 100 uM; assay type: functional; details: unidentified influenza virus

Sequence of Polymerase acidic protein (Q9QLI9 whole entry): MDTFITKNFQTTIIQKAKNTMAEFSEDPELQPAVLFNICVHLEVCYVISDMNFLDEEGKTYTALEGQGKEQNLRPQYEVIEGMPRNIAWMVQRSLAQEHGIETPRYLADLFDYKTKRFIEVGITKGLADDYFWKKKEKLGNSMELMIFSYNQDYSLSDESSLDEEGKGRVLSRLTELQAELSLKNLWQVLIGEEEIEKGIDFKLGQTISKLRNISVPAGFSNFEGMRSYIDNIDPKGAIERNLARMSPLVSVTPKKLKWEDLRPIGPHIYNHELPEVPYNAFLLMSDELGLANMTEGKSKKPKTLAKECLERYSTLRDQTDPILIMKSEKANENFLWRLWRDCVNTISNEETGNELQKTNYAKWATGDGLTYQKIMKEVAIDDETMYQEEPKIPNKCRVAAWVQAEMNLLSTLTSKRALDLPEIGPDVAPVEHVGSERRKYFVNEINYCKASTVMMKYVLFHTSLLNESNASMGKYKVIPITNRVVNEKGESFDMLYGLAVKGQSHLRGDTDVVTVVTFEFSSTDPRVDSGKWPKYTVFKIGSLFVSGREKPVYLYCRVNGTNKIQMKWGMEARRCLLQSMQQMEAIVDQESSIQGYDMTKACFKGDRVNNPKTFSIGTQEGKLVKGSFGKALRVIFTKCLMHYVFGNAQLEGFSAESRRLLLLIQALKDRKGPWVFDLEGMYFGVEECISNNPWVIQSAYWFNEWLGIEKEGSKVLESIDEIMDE

| SMILES | IC50 [1] [µM] | IC50 [4] [µM] | other results |
| --- | --- | --- | --- |
| O=C(c1ccccc1)c1c(O)n(O)c2cc(NS(=O)(=O)c3cccs3)ccc12 | 48 | – | – |
| CC(=O)c1c(O)n(O)c2cc(NC(=O)c3ccc4ccccc4c3)ccc12 | 9 | – | EC50 [2]: 21 µM; IC50 [3]: 18 µM |
| O=c1c2nccnc2ncn1O | – | > 500 | – |
| CC(=O)c1c(O)n(O)c2cc(NC(=O)Nc3cccc(C(=O)O)c3)ccc12 | 14 | – | – |
| O=C(Nc1ccc2c(C(=O)c3ccccc3)c(O)n(O)c2c1)c1ccccc1 | 10 | – | EC50 [2]: > 90 µM; IC50 [3]: 56 µM |
| O=C(Nc1ccc2c(C(=O)c3ccccc3)c(O)n(O)c2c1)NC1CCCCC1 | 50 | – | – |
| O=C1CCc2ccccc2C(=O)N1O | – | > 1000 | – |
| CC(=O)c1c(O)n(O)c2cc(NC(=O)c3cccs3)ccc12 | 40 | – | – |
| O=C1Cc2ccccc2CN1O | – | 100 | inhibition [5]: 25% |
| NN1C(=O)Cc2ccccc2C1=O | – | 800 | – |
| O=C(O)C(=O)/C=C(\O)c1ccc(C2CCCCC2)cc1 | – | 5 | – |
| CCC(=O)c1c(O)n(O)c2cc(NC(=O)Nc3ccc(Cl)cc3)ccc12 | 38 | – | – |
| CCC(=O)c1c(O)n(O)c2cc(NC(=O)Nc3ccccc3)ccc12 | 40 | – | – |
| O=C1c2ccccc2C(=O)N1O | – | > 500 | – |
| CCC(=O)c1c(O)n(O)c2cc(NC(=O)c3cccs3)ccc12 | 35 | – | – |
| O=C(Nc1ccccc1)Nc1ccc2c(C(=O)c3ccccc3)c(O)n(O)c2c1 | 29 | – | – |
| CCc1cc(OC)c(OC)c(C(=O)NC[C@@H]2CCCN2CC)c1OC | 32 | – | – |
| CC(C)/C=C1\N=C(CC(C)C)C(=O)N(O)C1=O | – | 5.5 | – |
| CC(=O)c1c(O)n(O)c2cc(NC(=O)/C=C/c3ccccc3Cl)ccc12 | 26 | – | – |
| O=C(NO)c1ccccc1 [BENZOHYDROXAMATE] | – | > 500 | – |

| SMILES | IC50 [1] [µM] | IC50 [4] [µM] | other results |
| --- | --- | --- | --- |
| CCC(=O)c1c(O)n(O)c2cc(NC(=O)Nc3ccccc3Cl)ccc12 | 50 | – | – |
| O=C(Nc1ccc2c(C(=O)c3ccccc3)c(O)n(O)c2c1)c1ccc(Cl)cc1Cl | 38 | – | – |
| O=C(Nc1ccc2c(C(=O)c3ccccc3)c(O)n(O)c2c1)c1cccs1 | 20 | – | – |
| O=C1Cc2ccccc2CC(=O)N1O | – | > 1000 | – |
| O=c1[nH]c2nccnc2c(=O)n1O | – | 95 | – |
| O=C(Nc1cccc(C(=O)O)c1)Nc1ccc2c(C(=O)c3ccccc3)c(O)n(O)c2c1 | 3 | – | EC50 [2]: > 100 µM; IC50 [3]: 6 µM |
| O=C(Nc1ccc2c(C(=O)c3ccccc3)c(O)n(O)c2c1)c1cnc2ccccc2n1 | 17 | – | – |
| O=C(/C=C/c1ccccc1Cl)Nc1ccc2c(C(=O)c3ccccc3)c(O)n(O)c2c1 | 9.5 | – | EC50 [2]: > 30 µM; IC50 [3]: 26 µM |
| O=C(Nc1ccc2c(C(=O)c3ccccc3)c(O)n(O)c2c1)c1ccc2ccccc2c1 | 8 | – | EC50 [2]: > 40 µM; IC50 [3]: 29 µM |
| CCC(=O)c1c(O)n(O)c2cc(NC(=O)Nc3cccc(C(=O)O)c3)ccc12 | 10 | – | – |
| CCC(=O)c1c(O)n(O)c2cc(NC(=O)c3cnc4ccccc4n3)ccc12 | 10 | – | – |
| O=C(c1ccccc1)c1c(O)n(O)c2cc(NC(=O)C3CCCCC3)ccc12 | 18 | – | – |
| Cc1cc(C(=O)Nc2ccc3c(C(=O)c4ccccc4)c(O)n(O)c3c2)no1 | 9.5 | – | EC50 [2]: > 100 µM |
| CCC(=O)c1c(O)n(O)c2cc(NC(=O)/C=C/c3ccccc3Cl)ccc12 | 8 | – | – |
| COCON1C(=O)C(CC(C)C)=N/C(=C\C(C)C)C1=O | – | > 355 | – |
| CC(=O)c1c(O)n(O)c2cc(NC(=O)c3cnc4ccccc4n3)ccc12 | 11 | – | – |
| CCC(=O)c1c(O)n(O)c2cc(NC(=O)c3ccc(Cl)cc3Cl)ccc12 | 45 | – | – |
| CC(C)CC1=N/C(=C\c2ccc(F)cc2)C(=O)NC1=O | – | > 365 | – |
| CON1C(=O)Cc2ccccc2C1=O | – | 710 | – |
